The values that follow come from publication PMC11439338 (BMC Chemistry, 2024).

Entries after “also recorded” stand apart in the source; their conditions may differ.

In experiment [1] the test system is mushroom tyrosinase (EC 1.14.18.1). The experiment is described as follows: In vitro mushroom tyrosinase inhibition assay. The experiment is classed as biochemical. Particulars: SAR discussion.
For the next experiment, the target named is mushroom tyrosinase (Agaricus bisporus, UniProt C7FF04). The experiment is described as follows: Kinetic study of tyrosinase inhibition. Type of experiment: biochemical. The procedure, abridged: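 Mushroom tyrosinase diphenolase activity; test compound in DMSO, pre-incubated 20 min at 28 °C with enzyme (added as 600 U mL−1 solution) in 50 mM phosphate buffer pH 6.8. Inhibitor 5–50 µM; L-Dopa 0.1–1.5 mM. Dopachrome at 490 nm read each minute for 10 min; initial velocity from linear segment. Lineweaver–Burk plots gave Km and Vmax; Ki from slope versus inhibitor concentration.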
Chain of mushroom tyrosinase (C7FF04 1-392): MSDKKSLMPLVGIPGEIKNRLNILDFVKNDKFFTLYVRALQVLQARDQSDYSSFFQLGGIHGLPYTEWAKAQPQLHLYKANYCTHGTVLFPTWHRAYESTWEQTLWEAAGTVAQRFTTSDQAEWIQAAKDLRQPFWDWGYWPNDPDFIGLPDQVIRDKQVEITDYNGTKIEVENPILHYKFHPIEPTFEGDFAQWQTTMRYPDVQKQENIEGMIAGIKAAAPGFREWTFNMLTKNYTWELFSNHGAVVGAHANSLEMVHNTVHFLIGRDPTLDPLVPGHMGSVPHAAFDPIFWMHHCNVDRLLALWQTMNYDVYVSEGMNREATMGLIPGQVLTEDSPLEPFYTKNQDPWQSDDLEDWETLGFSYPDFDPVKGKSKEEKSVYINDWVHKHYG

Consider `CC1(C)CC(=O)C2=C(C1)OC(N)=C(C#N)C2c1ccc(OCc2ccc(F)cc2)cc1` (stereo not drawn) [6c, 2-Amino-4-(4-((4-fluorobenzyl)oxy)phenyl)-7,7-dimethyl-5-oxo-5,6,7,8-tetrahydro-4H-chromene-3-carbonitrile], for which the “activity against tyrosinase (in words)” value in experiment [1] was “no activity”.
For the molecule `CC1(C)CC(=O)C2=C(C1)OC(N)=C(C#N)C2c1ccc(OCc2ccc(C#N)cc2)cc1` (stereo not drawn) [6f, 2-Amino-4-(4-((4-cyanobenzyl)oxy)phenyl)-7,7-dimethyl-5-oxo-5,6,7,8-tetrahydro-4H-chromene-3-carbonitrile], the affinity at mushroom tyrosinase corresponds to a Ki of 16.1 µM. Moreover, at mushroom tyrosinase (Lineweaver-Burk plot, L-Dopa substrate), the type of inhibition result is on record as “competitive inhibition; also recorded: competitive inhibitor”.
